High-throughput results: PubChem BioAssay, several laboratories
NS3 helicase inh: blocks Hepatitis C virus NS3 helicase unwinding | NS3 helicase DNA unwinding, Cy5 molecular beacon fluorescence | inhibition, % at 10.9 µM | hit rate 0.56% among 290,000 | AID 1800;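 active = inhibition above the mean of all tested compounds plus 3 SD, set per campaign, cut at about 35% in these data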;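 note: 0% = DMSO wells and 100% = thioflavine S control wells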
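System: NS3 helicase fragment of HCV / Schedule: 1 h at 25 °C / Control set: DMSO alone as 0% and 110 µM thioflavine S as 100% / Reagent: Cy5/quencher beacon DNA duplex and ATP to start / Technique: Cy5 fluorescence / Replication: singlicate / Evaluation: % inhibition of end-to-start signal ratio versus controls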
EBV gp42 block: blocks Epstein-Barr virus glycoprotein 42 binding. Q1HVG2. inhibition, % (tested at 21.74 µM). hit rate 0.42% among 220,000. Fluorescence polarization binding assay, mP read-out; in the data active = inhibition above about 50%
ZTA DNA inh: counter-screen for EBNA-1 inhibitors: inhibitors of Epstein-Barr virus ZTA; P03206; ZTA-DNA binding, fluorescence polarization; inhibition, % at 11 µM; hit rate 0.15% among 320,000; in the data active = inhibition above about 33%
core dimer inh: HCV core protein dimerization inhibition; TR-FRET GST/Flag-core106 dimerization, 1536-well; inhibition, % at 5 µM; AID 1899; hit rate 0.33% among 300,000;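 active = inhibition above the mean of all tested compounds plus 3 SD, set per screening campaign, cut at about 45% in these data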
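Material: GST/Flag-tagged HCV core106 proteins. Incubation: 4 h, 22.5 °C incubation. Read-out basis: inhibition (%) from 671 over 617 nm ratio. Measured by: TR-FRET, excitation 340 nm, emission 617 and 671 nm.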
MEX-5 binding: C. elegans MEX-5 TCR-2 RNA binding activity; MEX-5/FITC-TCR2 RNA binding, fluorescence polarization; stronger effect = lower value; activity score (negative = inhibition of binding), % at 10 µM; hit rate 0.38% among 300,000; AID 1832;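 active = inhibition past about -25% in most replicates, and total fluorescence under double the plate's negative control median, limit read from the data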;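 note: 0% = DMSO and -100% = 5 µM competing unlabeled TCR2 RNA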
Target sequence (Q9XUB2 whole entry, looked up): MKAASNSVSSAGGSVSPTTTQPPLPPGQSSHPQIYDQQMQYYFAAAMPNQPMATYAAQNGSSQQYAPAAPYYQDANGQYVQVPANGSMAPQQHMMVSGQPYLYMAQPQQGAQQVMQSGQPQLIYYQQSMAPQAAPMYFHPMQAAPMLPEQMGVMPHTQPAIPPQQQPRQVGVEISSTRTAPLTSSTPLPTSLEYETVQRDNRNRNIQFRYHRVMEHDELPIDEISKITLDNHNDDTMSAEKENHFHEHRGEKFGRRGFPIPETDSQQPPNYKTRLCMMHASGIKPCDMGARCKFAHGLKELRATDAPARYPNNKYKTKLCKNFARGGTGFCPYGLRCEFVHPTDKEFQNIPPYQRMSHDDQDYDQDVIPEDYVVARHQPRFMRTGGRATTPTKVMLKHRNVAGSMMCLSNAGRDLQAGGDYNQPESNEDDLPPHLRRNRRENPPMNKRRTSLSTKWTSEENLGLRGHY
EBNA-1 inh: blocks EBNA-1 binding to DNA; EBNA-1 DNA binding, fluorescence polarization; hit rate 0.34% among 300,000; inhibition, % at 14.8 µM; in the data active = inhibition above about 28%
EBNA-1 inh conf: EBNA-1 (EBV) inhibition, confirmation | shares compounds with EBNA-1 inh | Recombinant EBNA-1 DBD, Cy5-DNA fluorescence polarization | inhibition, % at 14.8 µM | hit rate 35% among 830;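 active = mean inhibition across replicates above a set limit taken from the earlier primary screen, cut at about 28% in these data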;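 note: plate controls were EBNA-1 protein with DMSO for no effect and wells lacking EBNA-1 for full effect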
ZTA DNA inh trip: counter-screen for EBNA-1 inhibitors: Epstein-Barr virus ZTA inhibitors, triplicate; shares compounds with EBNA-1 inh; inhibition, % at 11.1 µM; Zta-ZRE DNA binding, Cy5 fluorescence polarization; 830 tested, under 10 active;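 active = mean inhibition over triplicates above a set limit taken from the primary EBNA-1 screen, cut at about 37% in these data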;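 note: purified full length Zta protein with Cy5 labeled ZRE DNA probe; 0% = Zta with DMSO and 100% = wells lacking Zta protein; inhibitors lower polarization by freeing the labeled DNA probe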
* = called active by the depositor; nt = not tested or not shown. Only some compounds are listed: those with a hit (about 1.7% of all), similar ones and a draw of the others.

SMILES	NS3 helicase inh	EBV gp42 block	ZTA DNA inh	core dimer inh	MEX-5 binding	EBNA-1 inh	EBNA-1 inh conf	ZTA DNA inh trip
COc1ccc(OC)c(NC(=O)CS(=O)(=O)Cc2nc(-c3ccccc3C)oc2C)c1	-8	10	1	14	2	57*	-12	-2
Cc1ccnc(NS(=O)(=O)c2ccc(NC(=O)c3cc(-c4ccc(Br)cc4)nc4ccccc34)cc2)n1	6	-8	19	39	0	32*	0	-6
COc1ccc(C2C=C(c3ccccc3)Nc3nc(CCCO)nn32)cc1 (stereo unspecified)	4	18	2	0	nt	-2	nt	nt
O=C1CN(S(=O)(=O)c2cccc(C(=O)O)c2)c2ccccc2N1	-2	nt	8	-1	-4	-9	nt	nt
Cc1ccc(N(CC(=O)NCC2CCCO2)C(=O)CCC(=O)Nc2nccs2)cc1 (stereo unspecified)	-12	nt	0	-3	3	9	nt	nt
O=C(Nc1ccc2c(c1)OCO2)C1CC(=O)N(c2ccc3c(c2)OCCO3)C1 (stereo unspecified)	-1	-22	-6	1	2	-9	nt	nt
COc1cc(CNC2CCCCCCC2)cc(Cl)c1OC	-16	nt	2	2	-1	90*	-3	2
CC(=O)N1c2ccc(S(=O)(=O)NCCC(=O)Nc3ccc(F)cc3)cc2CC1C (stereo unspecified)	3	nt	10	6	2	-5	nt	nt
O=C(CN1C(=O)/C(=C2\SC(=S)N(C3CCS(=O)(=O)C3)C2=O)c2ccccc21)Nc1ccccc1 (stereo unspecified)	20	43	6	23	nt	-3	nt	nt
CCN(CC)CCNC(=O)CCc1c(C)nc2c(c(C)nn2-c2ccc(C)c(C)c2)c1C	-70	nt	nt	nt	0	nt	nt	nt
O=S(=O)(c1ccc(C2CCCCC2)cc1)N1CCOCC1	5	6	-28	-3	0	3	nt	nt
O=C1N=C(N2CCCCC2)S/C1=C\c1cn[nH]c1-c1ccccc1	4	-12	14	0	3	91*	15	0
COc1ccc(C(=O)NC(=S)N(C)Cc2ccccc2)cc1Br	-5	-7	4	5	0	45*	23	2
C=CC[C@]12CCc3sccc3C1N(c1ccc(C(=O)OCC)cc1)C2=O (stereo partly specified)	nt	nt	-11	nt	nt	nt	nt	nt
CC(C)NC(=O)C(Sc1ccccc1)c1ccccc1 (stereo unspecified)	-2	7	-6	2	2	39*	1	1
CN1CCN(c2ccc(-c3cccc(NC(=O)COc4ccc(Cl)cc4Cl)c3)nn2)CC1	nt	nt	18	-1	-4	28*	51*	-4
Nc1c(C(=O)Nc2ccc3c(c2)OCCO3)nnn1Cc1cccc(Cl)c1	nt	nt	12	2	2	54*	108*	4
COc1ccc2c(c1)OC[C@H]1[C@H]2N2C(=O)CN(CCc3c[nH]c4ccccc34)C(=O)[C@@]2(C)[C@H]1c1ccccc1	nt	nt	1	nt	nt	nt	nt	nt
CCOC(=O)c1ccc(NC(=O)Cn2c(-c3nonc3N)nc3ccccc32)cc1	9	-18	27	15	-3	31*	32*	19
Cc1ccc(O)c(N=Cc2cc(Cc3ccccc3)cc([N+](=O)[O-])c2O)c1	5	9	nt	nt	2	nt	nt	nt
Cc1ccc(C(=O)Nc2ccc(S(=O)(=O)NC3=NCCCCC3)cc2)cc1S(=O)(=O)N1CCOCC1	nt	nt	13	nt	nt	nt	nt	nt
CCOC(=O)c1sc(NC(=O)COc2ccc3c(c2)OCO3)nc1C	-7	nt	10	7	-2	65*	124*	3
CN(C)CCn1c(=O)n(Cc2ccco2)c(=O)c2c3c(sc21)CCCCC3	-24	1	-6	2	2	10	nt	nt
O=C(c1ccc(C(=O)N2CCCc3ccccc32)s1)N1CCCc2ccccc21	-2	-3	-1	16	0	-3	nt	nt
Cc1sc2ncnc(SCC(=O)NNC(=O)COc3cccc4ccccc34)c2c1C	-4	-16	17	4	-1	119*	98*	-11
